# MrgX1 PAM = allosterically activates human MrgX1 receptor signaling. Q96LB2. MrgX1-HEK293, Fluo-4 calcium flux, FDSS; active compounds read high. B-score at 10 µM. 310,000 compounds, 0.63% hits. AID 588675;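 active = plate-corrected calcium response at least 3 library SD above typical, normal starting fluorescence, not activating the receptor alone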;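 also: compound read alongside a low EC10 to EC30 dose of BAM8-22 agonist; peak minus trough fluorescence over baseline measured at the second addition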
# Target sequence (Q96LB2 whole entry, looked up): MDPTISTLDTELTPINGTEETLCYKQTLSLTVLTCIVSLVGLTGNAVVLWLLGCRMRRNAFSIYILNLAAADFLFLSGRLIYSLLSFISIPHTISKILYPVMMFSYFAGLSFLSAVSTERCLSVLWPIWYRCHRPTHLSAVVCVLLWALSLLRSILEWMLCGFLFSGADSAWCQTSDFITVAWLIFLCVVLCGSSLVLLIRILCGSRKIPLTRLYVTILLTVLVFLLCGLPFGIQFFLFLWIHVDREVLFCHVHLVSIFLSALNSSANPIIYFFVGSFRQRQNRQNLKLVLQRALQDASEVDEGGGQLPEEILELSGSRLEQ
# RGS4 block = inhibitors of human RGS4. AID 463165. B-score at 10 µM. 310,000 compounds, 0.45% hits. HEK293 M3R/RGS4 inducible, Fluo-4 calcium flux; active compounds read high; triggered by carbachol at its EC20. P49798;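 active = B-score, a plate-corrected calcium signal, over three deviations above library mean, with baseline fluorescence within five deviations of library mean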;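 also: RGS4 expression induced by doxycycline in cells with stable M3 receptor; B-score is computed from the integrated fluorescence ratio over baseline after carbachol; higher B-score means a larger calcium signal and so more RGS4 inhibition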
# Target sequence (P49798 whole entry, looked up): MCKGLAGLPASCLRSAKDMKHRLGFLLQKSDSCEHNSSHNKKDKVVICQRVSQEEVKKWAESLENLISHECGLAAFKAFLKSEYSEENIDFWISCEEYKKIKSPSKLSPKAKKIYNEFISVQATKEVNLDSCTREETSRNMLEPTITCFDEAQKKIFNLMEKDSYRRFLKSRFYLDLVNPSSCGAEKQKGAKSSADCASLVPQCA
# MrgX1 antagonist = blocks BAM8-22 activation of human MrgX1 receptor; MRGX1-HEK293 calcium flux, Fluo-4, BAM8-22 antagonism; active compounds read low; AID 588676; 310,000 compounds, 1.3% hits; B-score at 10 µM;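 active = calcium-response B-score plate-corrected more than 3 library SD below zero, starting fluorescence within 5 deviations, no agonist response on first addition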;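 also: peak minus trough fluorescence over baseline after final BAM8-22 challenge near maximal dose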
# MrgX1 agonist = human MrgX1 receptor agonism, primary screen; Q96LB2; MrgX1-HEK293 cells, Fluo-4 calcium fluorescence, agonist mode; active compounds read high; B-score at 10 µM; 310,000 compounds, 0.44% hits;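 active = calcium response B-score plate-corrected fluorescence ratio at least 3 library SD, with starting fluorescence B-score inside 5 SD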
#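 Test system: Stable human MrgX1 HEK293 cell line | Schedule: Overnight plating before 1 h dye loading | Read-out basis: Baseline-normalised fluorescence change ratio, B-scored | Detection: Kinetic calcium dye fluorescence, Fluo-4 NW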
# RGS4 pot = RGS4 potentiation or activation; 310,000 compounds, 0.92% hits; HEK293 M3R/inducible RGS4, carbachol calcium flux Fluo4; active compounds read low; B-score at 10 µM; AID 463111;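 active = B-score of the integrated calcium signal more than 4 SD below the library mean, with starting fluorescence not abnormally high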;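 also: negative B-score means reduced calcium response which marks RGS4 activation or potentiation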
#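 Reagent: ECmax carbachol challenge; Test system: M3R-expressing HEK293 line, RGS4 induced by doxycycline; Schedule: overnight RGS4 induction, 30 min dye load 37 °C, 20 min compound RT; Detection: calcium dye Fluo4 fluorescence; Read-out: Agonist-evoked peak-minus-minimum fluorescence over baseline, integrated ratio, B score.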
# Starred values were filed as active, the others as inactive; i = inactive; . = not tested or not shown. An excerpt weighted towards active compounds, which were near 3.5% of everything screened.
SMILES,MrgX1 PAM,RGS4 block,MrgX1 antagonist,MrgX1 agonist,RGS4 pot
CCc1ccc(C(C)NC(=S)NC2CCCCC2)cc1 (stereo not drawn),i,i,i,i,i
COc1ccc(/C=N/NC(=O)c2c(C)nc3ccccn23)cc1[N+](=O)[O-],i,i,i,i,i
O=C(Nc1ccccc1C(F)(F)F)N1CCN(C(c2ccccc2)c2ccccc2)CC1,i,i,-7.1*,i,i
COC(=O)C1=NN(C(=O)c2cccc(Br)c2)C(O)(c2ccc(Cl)cc2)C1 (stereo not drawn),i,i,i,36*,i
O=C(COC(=O)c1ccccc1O)Nc1cc([N+](=O)[O-])ccc1Cl,i,i,i,i,i
O=C(OCCN1C(=O)c2cccc3c(N4CCOCC4)ccc(c23)C1=O)c1ccccc1Cl,i,i,i,i,-8.2*
COc1ccc(/C=C/C(=O)c2ccc(Cl)cc2)c(OC)c1,i,i,-4.9*,i,i
CCC(CC)c1nc(NCCC(=O)O)c2ccccc2n1,i,i,i,i,i
O=C(NN1C(=O)/C(=C/C=C/c2ccco2)SC1=S)c1ccccc1O,i,i,-4.6*,i,i
CN(C)NC(=S)Nc1ccc(Cl)cc1,i,i,-6*,i,i
O=[N+]([O-])c1ccc(CSc2nnc(SCc3ccccc3)s2)cc1,i,i,i,i,-8.3*
CCN(CC)c1ccc(-c2nn3c(-c4n[nH]c5c4CCC5)nnc3s2)cc1,i,i,-12*,i,-7.2*
N=c1c(-c2nc3ccccc3[nH]2)cc(C(=O)c2ccco2)nn1-c1ccccc1,i,i,i,i,i
O=C1NN(c2ccccc2)C(=O)/C1=C\c1ccccc1,i,i,i,i,i
Cc1ccc(C(=O)c2cc([N+](=O)[O-])ccc2N2CCCCC2)cc1C,i,i,i,i,-7.6*
Cn1cccc1CC(=O)N/N=C/c1ccc(Cl)cc1,11*,i,i,i,i
CCC1S/C(=N/N=C/c2ccco2)N(Cc2ccc(F)cc2)C1=O (stereo not drawn),i,i,i,i,i
COC(=O)c1cc(NC2c3ccccc3C(=O)N2Cc2ccco2)cc(C(=O)OC)c1 (stereo not drawn),i,.,i,i,.
O=C(COc1ccc(Cl)cc1Cl)Nc1ccccc1F,i,i,i,i,-7.2*
N=c1oc2cc(O)ccc2cc1C(=O)Nc1ccc(Br)cc1,i,i,-7*,i,i
CCOC(=O)C1CCCN(C2=NC(=O)/C(=C/c3ccc(O)c(OCC)c3)S2)C1 (stereo not drawn),i,i,-4.5*,i,i
c1ccc(-c2nc(-n3nc4ccccc4n3)nc3ccccc23)cc1,i,i,i,i,-7.2*
CCCCCc1cc(=O)oc2c(C(CCN3CCCC3)c3cc(OC)c(OC)c(OC)c3)c(OC)cc(OC)c12 (stereo not drawn),i,i,-5.3*,i,i
O=C1C2C3C=CC(CO)(O3)C2C(=O)N1c1ccccc1-c1ccccc1 (stereo not drawn),i,.,i,34*,.
CCOC(=O)C1=C(CS(=O)(=O)c2ccc(C)cc2)NC(=O)NC1c1ccc(O)c(OC)c1 (stereo not drawn),i,i,i,i,i
SMILES,MrgX1 PAM,RGS4 block,MrgX1 antagonist,MrgX1 agonist,RGS4 pot
Cc1nnc(N/N=C/c2ccc(-c3ccc(Br)cc3)o2)n1N,i,i,i,i,i
CCc1ccc2[nH]c(O)c(N=NC3=NC(=O)CS3)c2c1,i,i,i,i,i
COc1ccc(Cc2noc(CN3CCN(C4CCc5ccccc5C4)CC3)n2)cc1OC (stereo not drawn),i,i,i,i,i
CN(C)S(=O)(=O)c1ccc(C(=O)OCC(=O)c2ccc(OC(F)F)cc2OC(F)F)cc1,i,i,i,i,i
COc1cccc(OC(=O)c2cc3ccccc3oc2=O)c1,i,i,-5*,i,i
N#CC(c1ccccn1)(c1ncc(C(F)(F)F)cc1Cl)N1CCOCC1 (stereo not drawn),i,i,i,i,i
O=C(CSc1nc(-c2ccccc2)nn1C(=O)c1ccccc1)Nc1cccc([N+](=O)[O-])c1,i,i,-4.8*,i,i
CC(=O)Nc1ccc(S(=O)(=O)NCC2CCC(C(=O)N3CCCCC3)CC2)cc1 (stereo not drawn),i,i,i,i,i
N#C/C(=C\c1ccc(O)c(O)c1)C(=O)NCCCc1ccccc1,6.7*,i,i,i,i
CCC1CCCCN1CCCNC(=O)c1ccc2c(c1)N(Cc1ccc(F)cc1)C(=O)c1ccccc1S2=O (stereo not drawn),i,i,i,i,-8.4*
O=C(O)c1ccccc1N/N=C/c1cc(Br)cc(Br)c1O,i,i,-6.4*,i,i
COc1ccc(CNC(=O)C(c2ccc(C)cc2)N(Cc2cccs2)C(=O)c2ccc3c(c2)OCCO3)cc1 (stereo not drawn),i,i,i,i,-7.5*
COc1cccc(NC(=O)C2CCCN2C(=O)Nc2ccccc2)c1 (stereo not drawn),i,i,i,i,i
O=C(NC1CCN(Cc2ccccc2)CC1)c1ccccc1OCc1ccccc1Cl,10*,i,i,i,i
COc1ccc(-c2oc(NC(=O)CSc3ncn[nH]3)c(C#N)c2-c2ccc(OC)cc2)cc1,i,i,i,i,i
COc1ccc(Br)cc1S(=O)(=O)NCCCN1CCOCC1,i,i,i,i,i
Cc1ccc(S(=O)(=O)N2CC(O)CC2C(=O)O)cc1 (stereo not drawn),i,i,i,i,i
CC1CCC(C(C)C)C(OC(=O)Cn2c(-c3ccccc3)[n+](C)c3ccccc32)C1 (stereo not drawn),i,i,-7.5*,i,i
O=C(Nc1ccc(CN2CCCCC2)cc1)c1c(F)c(F)c(F)c(F)c1F,i,i,i,i,-7.3*
CCC(=O)NC(Nc1sc2c(c1C(=O)OC)CCN(C)C2)(C(F)(F)F)C(F)(F)F,i,i,i,i,i
Clc1ccc2c(c1)CCc1cccnc1C2=C1CCNCC1,i,i,i,i,-7.2*
CC(C)N1CCc2c(sc(NC(=O)c3nc4ccccc4s3)c2C(N)=O)C1,i,i,i,i,i
CCCCNC(=O)Cn1nc([N+](=O)[O-])c([N+](=O)[O-])c1C,i,i,-5.4*,i,i
O=C(CSc1ccc(Br)cc1)Nc1ccccc1N1CCOCC1,i,i,i,i,i
COc1ccccc1NC(=O)C1CCCN(S(=O)(=O)c2c(C)noc2C)C1 (stereo not drawn),i,i,i,i,i
Clc1ccc(SCc2cc(Cl)nc(-c3ccccc3)n2)cc1,i,i,i,i,-7*
